According to ChEMBL document CHEMBL4376874, “Discovery of Potent and Selective Epidermal Growth Factor Receptor (EGFR) Bifunctional Small-Molecule Degraders” (J Med Chem, 2020):
Activity calls are given as the source filed them. No cut-off for these calls is given here.

Columns and labels:
[1] = system: Protein cereblon/Epidermal growth factor receptor (Homo sapiens), P00533+Q96SW2 [UNDEFINED MUTATION]; assay: Protac activity at CRBN/EGFR exon 19 deletion mutant in human HCC827 cells assessed as induction of EGFR degradation at >=50 nM treated 8 hrs post serum starvation measured after 16 hrs by Western blot analysis relative to control; format: cell-based
Sequence of Protein cereblon/Epidermal growth factor receptor (Homo sapiens), P00533+Q96SW2 [UNDEFINED MUTATION] (P00533 whole entry, looked up, stated change not applied): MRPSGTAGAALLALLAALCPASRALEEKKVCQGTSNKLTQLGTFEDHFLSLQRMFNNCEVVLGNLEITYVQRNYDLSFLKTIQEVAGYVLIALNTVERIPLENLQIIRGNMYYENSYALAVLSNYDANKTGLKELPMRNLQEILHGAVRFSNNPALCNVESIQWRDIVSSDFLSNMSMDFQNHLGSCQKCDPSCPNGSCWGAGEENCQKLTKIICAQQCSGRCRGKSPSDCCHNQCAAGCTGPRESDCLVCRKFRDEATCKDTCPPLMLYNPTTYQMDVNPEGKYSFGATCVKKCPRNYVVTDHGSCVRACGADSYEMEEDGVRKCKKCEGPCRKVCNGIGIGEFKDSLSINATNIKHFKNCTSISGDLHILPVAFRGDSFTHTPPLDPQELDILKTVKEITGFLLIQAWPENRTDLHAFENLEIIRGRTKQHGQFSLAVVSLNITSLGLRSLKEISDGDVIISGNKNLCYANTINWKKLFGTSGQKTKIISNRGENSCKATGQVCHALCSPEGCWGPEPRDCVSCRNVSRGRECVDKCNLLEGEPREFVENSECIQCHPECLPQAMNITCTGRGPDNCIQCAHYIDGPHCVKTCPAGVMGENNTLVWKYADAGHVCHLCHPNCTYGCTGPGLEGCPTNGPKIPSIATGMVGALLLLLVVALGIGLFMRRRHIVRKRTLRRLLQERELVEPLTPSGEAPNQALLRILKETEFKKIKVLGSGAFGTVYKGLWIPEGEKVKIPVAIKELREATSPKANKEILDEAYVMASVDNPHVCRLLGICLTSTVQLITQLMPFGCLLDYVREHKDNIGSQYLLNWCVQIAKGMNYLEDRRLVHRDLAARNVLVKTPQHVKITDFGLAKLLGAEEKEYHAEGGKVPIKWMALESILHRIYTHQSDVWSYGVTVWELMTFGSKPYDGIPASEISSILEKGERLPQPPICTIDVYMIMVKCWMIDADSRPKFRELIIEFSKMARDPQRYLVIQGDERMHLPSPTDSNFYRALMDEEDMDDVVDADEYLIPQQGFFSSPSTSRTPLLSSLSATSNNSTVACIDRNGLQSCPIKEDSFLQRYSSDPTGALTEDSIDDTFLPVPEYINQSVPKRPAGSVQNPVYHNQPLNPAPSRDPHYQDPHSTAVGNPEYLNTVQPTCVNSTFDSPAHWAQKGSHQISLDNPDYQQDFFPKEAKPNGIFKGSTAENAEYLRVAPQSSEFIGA
Sequence of Protein cereblon/Epidermal growth factor receptor (Homo sapiens), P00533+Q96SW2 [UNDEFINED MUTATION] (Q96SW2 whole entry, looked up, stated change not applied): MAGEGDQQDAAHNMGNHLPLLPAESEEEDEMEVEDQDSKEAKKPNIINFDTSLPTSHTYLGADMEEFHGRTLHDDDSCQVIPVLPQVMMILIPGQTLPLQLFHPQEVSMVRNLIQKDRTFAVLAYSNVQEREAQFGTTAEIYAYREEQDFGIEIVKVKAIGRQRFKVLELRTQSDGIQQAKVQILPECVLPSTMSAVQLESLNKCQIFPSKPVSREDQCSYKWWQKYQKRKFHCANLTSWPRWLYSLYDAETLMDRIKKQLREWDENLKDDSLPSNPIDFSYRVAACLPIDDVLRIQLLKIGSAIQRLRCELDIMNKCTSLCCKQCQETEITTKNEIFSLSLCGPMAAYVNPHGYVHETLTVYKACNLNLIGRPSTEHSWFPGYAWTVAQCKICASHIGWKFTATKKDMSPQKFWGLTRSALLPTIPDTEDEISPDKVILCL
How it was run: (§1)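 Cultured to 80% confluence in RPMI/1640 with 20% FBS at 37 °C and 5% CO2, then switched to serum-free medium for 8 h. Degraders were added over a concentration range up to 10 μM for 16 h, with gefitinib at 1 μM as reference. Lysates in Laemmli buffer were immunoblotted for EGFR, p-EGFR and p-AKT. DC50 came from band quantification by nonlinear regression (variable slope).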

[2] = system: Protein cereblon/Epidermal growth factor receptor (Homo sapiens), P00533+Q96SW2 [L858R]; assay: Protac activity at CRBN/EGFR L858R mutant in human H3255 cells assessed as induction of EGFR degradation at >=50 nM treated 8 hrs post serum starvation measured after 16 hrs by Western blot analysis relative to control; format: cell-based; how it was run: as §1
[3] = system: Protein cereblon/Epidermal growth factor receptor (Homo sapiens), P00533+Q96SW2 [UNDEFINED MUTATION]; assay: Protac activity at CRBN/EGFR exon 19 deletion mutant in human HCC827 cells assessed as induction of EGFR degradation at 10 uM treated 8 hrs post serum starvation measured after 16 hrs by Western blot analysis relative to control; format: cell-based; how it was run: as §1
[4] = system: Protein cereblon/Epidermal growth factor receptor (Homo sapiens), P00533+Q96SW2 [L858R]; assay: Protac activity at CRBN/EGFR L858R mutant in human H3255 cells assessed as induction of EGFR degradation at 10 uM treated 8 hrs post serum starvation measured after 16 hrs by Western blot analysis; format: cell-based; how it was run: as §1
[5] = system: Protein cereblon/Epidermal growth factor receptor (Homo sapiens), P00533+Q96SW2 [UNDEFINED MUTATION]; assay: Protac activity at CRBN/EGFR exon 19 deletion mutant in human HCC827 cells assessed as reduction in EGFR autophosphorylation up to 10 uM treated 8 hrs post serum starvation measured after 16 hrs by Western blot analysis; format: cell-based; how it was run: as §1
[6] = system: Protein cereblon/Epidermal growth factor receptor (Homo sapiens), P00533+Q96SW2 [L858R]; assay: Protac activity at CRBN/EGFR L858R mutant in human H3255 cells assessed as reduction in EGFR autophosphorylation up to 10 uM treated 8 hrs post serum starvation measured after 16 hrs by Western blot analysis; format: cell-based; how it was run: as §1
[7] = system: Protein cereblon/Epidermal growth factor receptor (Homo sapiens), P00533+Q96SW2 [UNDEFINED MUTATION]; assay: Protac activity at CRBN/EGFR exon 19 deletion mutant in human HCC827 cells assessed as reduction in AKT phosphorylation up to 10 uM treated 8 hrs post serum starvation measured after 16 hrs by Western blot analysis; format: cell-based; how it was run: as §1
[8] = system: NCI-H3255; assay: Effect on AKT level in human H3255 cells up to 10 uM treated 8 hrs post serum starvation measured after 16 hrs by Western blot analysis; format: ADME, cell-based; conditions: nci-h3255, 16 h
[9] = target: Epidermal growth factor receptor (Homo sapiens, UniProt P00533); assay: Induction of wild-type EGFR degradation in human H1299 cells at up to 10 uM treated 8 hrs post serum starvation measured after 16 hrs by Western blot analysis; format: cell-based
Sequence of Epidermal growth factor receptor (P00533 whole entry): as the sequence (P00533 whole entry, looked up, stated change not applied) above

[10] = system: Protein cereblon/Epidermal growth factor receptor (Homo sapiens), P00533+Q96SW2 [UNDEFINED MUTATION]; assay: Protac activity at CRBN/EGFR exon 19 deletion mutant in human HCC827 cells assessed as time required to induce 50% EGFR degradation at 100 nM treated 8 hrs post serum starvation by Western blot analysis; format: cell-based
How it was run: (§2)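 After 8 h serum starvation, cells got 100 nM degrader and were collected at serial time points for Western blot of EGFR and downstream signaling.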

[11] = system: Protein cereblon/Epidermal growth factor receptor (Homo sapiens), P00533+Q96SW2 [L858R]; assay: Protac activity at CRBN/EGFR L858R mutant in human H3255 cells assessed as reduction in AKT phosphorylation at 100 nM treated 8 hrs post serum starvation by Western blot analysis; format: cell-based; conditions: TDE = time-dependent effect; how it was run: as §2
[12] = system: Protein cereblon/Epidermal growth factor receptor (Homo sapiens), P00533+Q96SW2 [UNDEFINED MUTATION]; assay: Protac activity at CRBN/EGFR exon 19 deletion mutant in human HCC827 cells assessed as induction of EGFR degradation at 0.1 to 1 uM incubated for 8 hrs in absence of FBS by Western blot analysis; format: cell-based
[13] = system: Protein cereblon/Epidermal growth factor receptor (Homo sapiens), P00533+Q96SW2 [L858R]; assay: Protac activity at CRBN/EGFR L858R mutant in human H3255 cells assessed as induction of EGFR degradation at 0.1 to 1 uM incubated for 8 hrs in absence of FBS by Western blot analysis; format: cell-based
[14] = system: Protein cereblon/Epidermal growth factor receptor (Homo sapiens), P00533+Q96SW2 [L858R]; assay: Protac activity at CRBN/EGFR L858R mutant in human H3255 cells assessed as induction of EGFR degradation at 100 nM measured after 8 hrs in presence of CRBN E3 ligase binder thalidomide by Western blot analysis; format: cell-based
[15] = system: Protein cereblon/Epidermal growth factor receptor (Homo sapiens), P00533+Q96SW2 [L858R]; assay: Protac activity at CRBN/EGFR L858R mutant in human H3255 cells assessed as induction of EGFR degradation at 100 nM measured after 8 hrs in presence of negative control MS154N by Western blot analysis; format: cell-based
[16] = system: Protein cereblon/Epidermal growth factor receptor (Homo sapiens), P00533+Q96SW2 [UNDEFINED MUTATION]; assay: Reversible protac activity at CRBN/EGFR exon 19 deletion mutant in human HCC827 cells assessed as recovery of EGFR degradation at 100 nM preincubated for 12 hrs followed by compound washout and measured after 24 hrs by Western blot analysis; format: cell-based
How it was run: (§3)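 Cells were serum-starved 8 h, then given degrader for 12 h. They were washed three times with PBS and harvested at the indicated time points after washout. EGFR, p-EGFR and p-AKT were read by Western blot.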

[17] = system: Protein cereblon/Epidermal growth factor receptor (Homo sapiens), P00533+Q96SW2 [UNDEFINED MUTATION]; assay: Reversible protac activity at CRBN/EGFR exon 19 deletion mutant in human HCC827 cells assessed as recovery of EGFR phosphorylation at 100 nM preincubated for 12 hrs followed by compound washout and measured after 24 hrs by Western blot analysis; format: cell-based; how it was run: as §3
[18] = system: Protein cereblon/Epidermal growth factor receptor (Homo sapiens), P00533+Q96SW2 [L858R]; assay: Reversible protac activity at CRBN/EGFR L858R mutant in human H3255 cells assessed as recovery of EGFR degradation at 100 nM preincubated for 12 hrs followed by compound washout and measured up to 48 hrs by Western blot analysis; format: cell-based; how it was run: as §3
[19] = system: NCI-H3255; assay: Antiproliferative activity against human H3255 cells measured after 3 days by CCK8 assay; format: functional, cell-based
How it was run: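 H3255 cells seeded 4000/well the night before, then exposed to serial dilutions for 3 days. Growth read by Cell Counting Kit-8; three independent experiments. IC50 from nonlinear regression (log inhibitor vs response, variable slope).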

[20] = system: Protein cereblon/Epidermal growth factor receptor (Homo sapiens), P00533+Q96SW2 [UNDEFINED MUTATION]; assay: Protac activity at CRBN/EGFR exon 19 deletion mutant in human HCC827 cells assessed as induction of EGFR degradation at 100 nM measured after 16 hrs by LC-MS analysis relative to control; format: cell-based
[21] = system: HCC827; assay: Up regulation of HMGCS1 expression in human HCC827 cells at 100 nM measured after 16 hrs by LC-MS analysis; format: functional, cell-based
How it was run: (§4)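 HCC-827 cells serum-starved 8 h, then treated at 100 nM for 16 h. Collected for label-free quantitative LC–MS proteomics; LFQ intensity compared between treated and control groups; three independent experiments.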

[22] = system: HCC827; assay: Down regulation of SLC30A7 expression in human HCC827 cells at 100 nM measured after 16 hrs by LC-MS analysis; format: functional, cell-based; how it was run: as §4
[23] = system: HCC827; assay: Down regulation of NELFE expression in human HCC827 cells at 100 nM measured after 16 hrs by LC-MS analysis; format: functional, cell-based; how it was run: as §4
[24] = Toxicity in Swiss albino mouse assessed as clinical changes at 50 mg/kg, ip; format: organism-based; conditions: in vivo
[25] = system: Protein cereblon/Epidermal growth factor receptor (Homo sapiens), P00533+Q96SW2 [UNDEFINED MUTATION]; assay: Reversible protac activity at CRBN/EGFR exon 19 deletion mutant in human HCC827 cells assessed as recovery of AKT phosphorylation at 100 nM preincubated for 12 hrs followed by compound washout and measured after 48 hrs by Western blot analysis

## COc1cc2ncnc(Nc3ccc(F)c(Cl)c3)c2cc1OCCCN1CCN(CCC(=O)NCCCCCCCCOc2cccc3c2C(=O)N(C2CCC(=O)NC2=O)C3=O)CC1 (stereo not given)
[1]
  %max: > 95%
[2]
  %max: > 95%
[3]
  Activity: inactive
[4]
  Activity: Active
[5]
  Activity: Active
[6]
  Activity: Active
[7]
  Activity: Active
[8]
  Activity: Non-Toxic
[9]
  Activity: Not Active
[10]
  T1/2: 3.5 h
[11]
  Activity: Tde
[12]
  Activity: Active
[13]
  Activity: Active
[14]
  Activity: inactive
[15]
  Activity: inactive
[16]
  Activity: Active
[17]
  Activity: Active
[18]
  Activity: Active
[19]
  Activity: Active
[20]
  Activity: > 75%
[21]
  Activity: Active
[22]
  Activity: Active
[23]
  Activity: Active
[24]
  Activity: Non-Toxic
[25]
  Activity: Active
